Laboratory results reported in ChEMBL document CHEMBL4011617, “Ugi Reaction-Derived α-Acyl Aminocarboxamides Bind to Phosphatidylinositol 3-Kinase-Related Kinases, Inhibit HSF1-Dependent Heat Shock Response, and Induce Apoptosis in Multiple Myeloma Cells” (J Med Chem, 2017).
Active and inactive are the calls of the source. The calls are words filed in the database; no cut-off is given here.

Experiments:
[1] = target: Conserved oligomeric Golgi complex subunit 8 (Homo sapiens) (UniProt Q96MW5); assay: Binding affinity to COG8 in human INA-6 cells after 3 hrs by nanoLC-MS/MS method; type: cell-based
Outline: (§1)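 The biotinylated inhibitor was loaded on streptavidin beads, with empty beads as the control. Eluates were trypsin-digested and run by nanoLC-MS/MS. Inhibitor/control ratios came from label-free quantification, taken as medians of five biological replicates. Enrichment was called at Benjamini-Hochberg-adjusted limma p < 0.02.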

[2] = target: Serine/threonine-protein phosphatase 6 regulatory ankyrin repeat subunit B (Homo sapiens) (UniProt Q8N8A2); assay: Binding affinity to serine/threonine-protein phosphatase 6 regulatory ankyrin repeat subunit B in human INA-6 cells after 3 hrs by nanoLC-MS/MS method; type: cell-based; outline: as §1
[3] = target: CCR4-NOT transcription complex subunit 1 (Homo sapiens) (UniProt A5YKK6); assay: Binding affinity to CCR4-NOT transcription complex subunit 1 in human INA-6 cells after 3 hrs by nanoLC-MS/MS method; type: cell-based; outline: as §1
[4] = target: MICOS complex subunit MIC60 (Homo sapiens) (UniProt Q16891); assay: Binding affinity to MICOS complex subunit MIC60 in human INA-6 cells after 3 hrs by nanoLC-MS/MS method; type: cell-based; outline: as §1
[5] = target: Stalled ribosome sensor GCN1 (Homo sapiens) (UniProt Q92616); assay: Binding affinity to GCN1 protein in human INA-6 cells after 3 hrs by nanoLC-MS/MS method; type: cell-based; outline: as §1
Peflin (Homo sapiens) = Peflin (Homo sapiens) (UniProt Q9UBV8); assay: Binding affinity to PEF1 protein in human INA-6 cells after 3 hrs by nanoLC-MS/MS method; type: cell-based; outline: as §1
[6] = target: MICOS complex subunit MIC10 (Homo sapiens) (UniProt Q5TGZ0); assay: Binding affinity to MICOS complex subunit MIC10 in human INA-6 cells after 3 hrs by nanoLC-MS/MS method; type: cell-based; outline: as §1
[7] = target: Conserved oligomeric Golgi complex subunit 7 (Homo sapiens) (UniProt P83436); assay: Binding affinity to COG7 in human INA-6 cells after 3 hrs by nanoLC-MS/MS method; type: cell-based; outline: as §1
[8] = target: CCR4-NOT transcription complex subunit 4 (Homo sapiens) (UniProt O95628); assay: Binding affinity to CCR4-NOT transcription complex subunit 4 in human INA-6 cells after 3 hrs by nanoLC-MS/MS method; type: cell-based; outline: as §1
[9] = target: Conserved oligomeric Golgi complex subunit 6 (Homo sapiens) (UniProt Q9Y2V7); assay: Binding affinity to COG6 in human INA-6 cells after 3 hrs by nanoLC-MS/MS method; type: cell-based; outline: as §1
INA-6 [10] = assay: Inhibition of heat shock response in human INA-6 cells assessed as reduction in HSF-1 mediated upregulation of the heat shock protein HSP72 at 50 uM preincubated for 4 hrs followed by HSP90 inhibitor and HSR inducer NVP-AUY922 addition measured after 4 hrs by ELISA; type: functional, cell-based
Outline: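 HSP72 quantified by ELISA in the same protein lysates used for Western blots. INA-6 cells received compound for 4 h, then NVP-AUY922 co-treatment for 4 h more to stimulate HSF1. DMSO-only and NVP-AUY922-only cells served as negative and positive controls.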

[11] = target: Brefeldin A-inhibited guanine nucleotide-exchange protein 2 (Homo sapiens) (UniProt Q9Y6D5); assay: Binding affinity to BIG2 protein in human INA-6 cells after 3 hrs by nanoLC-MS/MS method; type: cell-based; outline: as §1
[12] = target: Survival motor neuron protein (Homo sapiens) (UniProt Q16637); assay: Binding affinity to survival motor neuron protein in human INA-6 cells after 3 hrs by nanoLC-MS/MS method; type: cell-based; outline: as §1
[13] = target: Serine/threonine-protein phosphatase 6 regulatory ankyrin repeat subunit A (Homo sapiens) (UniProt O15084); assay: Binding affinity to serine/threonine-protein phosphatase 6 regulatory ankyrin repeat subunit A in human INA-6 cells after 3 hrs by nanoLC-MS/MS method; type: cell-based; outline: as §1
[14] = target: MICOS complex subunit MIC25 (Homo sapiens) (UniProt Q9BRQ6); assay: Binding affinity to MICOS complex subunit MIC25 in human INA-6 cells after 3 hrs by nanoLC-MS/MS method; type: cell-based; outline: as §1
[15] = target: DNA-dependent protein kinase catalytic subunit (Homo sapiens) (UniProt P78527); assay: Binding affinity to PRKDC protein in human INA-6 cells after 3 hrs by nanoLC-MS/MS method; type: cell-based; outline: as §1
[16] = target: Serine/threonine-protein phosphatase 6 catalytic subunit (Homo sapiens) (UniProt O00743); assay: Binding affinity to serine/threonine-protein phosphatase 6 catalytic subunit in human INA-6 cells after 3 hrs by nanoLC-MS/MS method; type: cell-based; outline: as §1
[17] = target: CCR4-NOT transcription complex subunit 2 (Homo sapiens) (UniProt Q9NZN8); assay: Binding affinity to CCR4-NOT transcription complex subunit 2 in human INA-6 cells after 3 hrs by nanoLC-MS/MS method; type: cell-based; outline: as §1
[18] = target: Serine-protein kinase ATM (Homo sapiens) (UniProt Q13315); assay: Binding affinity to ATM protein in human INA-6 cells after 3 hrs by nanoLC-MS/MS method; type: cell-based; outline: as §1
[19] = target: Conserved oligomeric Golgi complex subunit 4 (Homo sapiens) (UniProt Q9H9E3); assay: Binding affinity to COG4 in human INA-6 cells after 3 hrs by nanoLC-MS/MS method; type: cell-based; outline: as §1
[20] = target: CCR4-NOT transcription complex subunit 9 (Homo sapiens) (UniProt Q92600); assay: Binding affinity to RCD1 protein in human INA-6 cells after 3 hrs by nanoLC-MS/MS method; type: cell-based; outline: as §1
[21] = target: Serine/threonine-protein phosphatase 6 regulatory subunit 2 (Homo sapiens) (UniProt O75170); assay: Binding affinity to PP6R2 protein in human INA-6 cells after 3 hrs by nanoLC-MS/MS method; type: cell-based; outline: as §1
[22] = target: CCR4-NOT transcription complex subunit 1 (Homo sapiens) (UniProt A5YKK6); assay: Binding affinity to CNOT1 protein in human INA-6 cells after 3 hrs by nanoLC-MS/MS method; type: cell-based; outline: as §1
INA-6 [23] = assay: Inhibition of heat shock response in human INA-6 cells assessed as reduction in HSF-1 mediated upregulation of the heat shock protein HSP27 at 50 uM preincubated for 4 hrs followed by HSP90 inhibitor and HSR inducer NVP-AUY922 addition measured after 4 hrs by Western blot method; type: functional, cell-based
Outline: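 INA-6 myeloma cells pretreated with test compound for 4 h, then co-treated with the HSP90 inhibitor/HSR inducer NVP-AUY922 for a further 4 h. Cells harvested; HSP72, HSP27, HSF1 or phospho-HSF1 probed by Western blot with β-actin as loading control. DMSO-only cells were the negative control; NVP-AUY922-only cells were the positive control.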

[24] = target: Gem-associated protein 7 (Homo sapiens) (UniProt Q9H840); assay: Binding affinity to GEMIN7 in human INA-6 cells after 3 hrs by nanoLC-MS/MS method; type: cell-based; outline: as §1
[25] = target: CCR4-NOT transcription complex subunit 3 (Homo sapiens) (UniProt O75175); assay: Binding affinity to CCR4-NOT transcription complex subunit 3 in human INA-6 cells after 3 hrs by nanoLC-MS/MS method; type: cell-based; outline: as §1
[26] = target: MICOS complex subunit MIC19 (Homo sapiens) (UniProt Q9NX63); assay: Binding affinity to MICOS complex subunit MIC19 in human INA-6 cells after 3 hrs by nanoLC-MS/MS method; type: cell-based; outline: as §1
[27] = target: Serine/threonine-protein phosphatase 6 regulatory ankyrin repeat subunit C (Homo sapiens) (UniProt Q8NB46); assay: Binding affinity to serine/threonine-protein phosphatase 6 regulatory ankyrin repeat subunit C in human INA-6 cells after 3 hrs by nanoLC-MS/MS method; type: cell-based; outline: as §1

Chain of CCR4-NOT transcription complex subunit 1 (Homo sapiens) (A5YKK6 whole entry, one chain of several): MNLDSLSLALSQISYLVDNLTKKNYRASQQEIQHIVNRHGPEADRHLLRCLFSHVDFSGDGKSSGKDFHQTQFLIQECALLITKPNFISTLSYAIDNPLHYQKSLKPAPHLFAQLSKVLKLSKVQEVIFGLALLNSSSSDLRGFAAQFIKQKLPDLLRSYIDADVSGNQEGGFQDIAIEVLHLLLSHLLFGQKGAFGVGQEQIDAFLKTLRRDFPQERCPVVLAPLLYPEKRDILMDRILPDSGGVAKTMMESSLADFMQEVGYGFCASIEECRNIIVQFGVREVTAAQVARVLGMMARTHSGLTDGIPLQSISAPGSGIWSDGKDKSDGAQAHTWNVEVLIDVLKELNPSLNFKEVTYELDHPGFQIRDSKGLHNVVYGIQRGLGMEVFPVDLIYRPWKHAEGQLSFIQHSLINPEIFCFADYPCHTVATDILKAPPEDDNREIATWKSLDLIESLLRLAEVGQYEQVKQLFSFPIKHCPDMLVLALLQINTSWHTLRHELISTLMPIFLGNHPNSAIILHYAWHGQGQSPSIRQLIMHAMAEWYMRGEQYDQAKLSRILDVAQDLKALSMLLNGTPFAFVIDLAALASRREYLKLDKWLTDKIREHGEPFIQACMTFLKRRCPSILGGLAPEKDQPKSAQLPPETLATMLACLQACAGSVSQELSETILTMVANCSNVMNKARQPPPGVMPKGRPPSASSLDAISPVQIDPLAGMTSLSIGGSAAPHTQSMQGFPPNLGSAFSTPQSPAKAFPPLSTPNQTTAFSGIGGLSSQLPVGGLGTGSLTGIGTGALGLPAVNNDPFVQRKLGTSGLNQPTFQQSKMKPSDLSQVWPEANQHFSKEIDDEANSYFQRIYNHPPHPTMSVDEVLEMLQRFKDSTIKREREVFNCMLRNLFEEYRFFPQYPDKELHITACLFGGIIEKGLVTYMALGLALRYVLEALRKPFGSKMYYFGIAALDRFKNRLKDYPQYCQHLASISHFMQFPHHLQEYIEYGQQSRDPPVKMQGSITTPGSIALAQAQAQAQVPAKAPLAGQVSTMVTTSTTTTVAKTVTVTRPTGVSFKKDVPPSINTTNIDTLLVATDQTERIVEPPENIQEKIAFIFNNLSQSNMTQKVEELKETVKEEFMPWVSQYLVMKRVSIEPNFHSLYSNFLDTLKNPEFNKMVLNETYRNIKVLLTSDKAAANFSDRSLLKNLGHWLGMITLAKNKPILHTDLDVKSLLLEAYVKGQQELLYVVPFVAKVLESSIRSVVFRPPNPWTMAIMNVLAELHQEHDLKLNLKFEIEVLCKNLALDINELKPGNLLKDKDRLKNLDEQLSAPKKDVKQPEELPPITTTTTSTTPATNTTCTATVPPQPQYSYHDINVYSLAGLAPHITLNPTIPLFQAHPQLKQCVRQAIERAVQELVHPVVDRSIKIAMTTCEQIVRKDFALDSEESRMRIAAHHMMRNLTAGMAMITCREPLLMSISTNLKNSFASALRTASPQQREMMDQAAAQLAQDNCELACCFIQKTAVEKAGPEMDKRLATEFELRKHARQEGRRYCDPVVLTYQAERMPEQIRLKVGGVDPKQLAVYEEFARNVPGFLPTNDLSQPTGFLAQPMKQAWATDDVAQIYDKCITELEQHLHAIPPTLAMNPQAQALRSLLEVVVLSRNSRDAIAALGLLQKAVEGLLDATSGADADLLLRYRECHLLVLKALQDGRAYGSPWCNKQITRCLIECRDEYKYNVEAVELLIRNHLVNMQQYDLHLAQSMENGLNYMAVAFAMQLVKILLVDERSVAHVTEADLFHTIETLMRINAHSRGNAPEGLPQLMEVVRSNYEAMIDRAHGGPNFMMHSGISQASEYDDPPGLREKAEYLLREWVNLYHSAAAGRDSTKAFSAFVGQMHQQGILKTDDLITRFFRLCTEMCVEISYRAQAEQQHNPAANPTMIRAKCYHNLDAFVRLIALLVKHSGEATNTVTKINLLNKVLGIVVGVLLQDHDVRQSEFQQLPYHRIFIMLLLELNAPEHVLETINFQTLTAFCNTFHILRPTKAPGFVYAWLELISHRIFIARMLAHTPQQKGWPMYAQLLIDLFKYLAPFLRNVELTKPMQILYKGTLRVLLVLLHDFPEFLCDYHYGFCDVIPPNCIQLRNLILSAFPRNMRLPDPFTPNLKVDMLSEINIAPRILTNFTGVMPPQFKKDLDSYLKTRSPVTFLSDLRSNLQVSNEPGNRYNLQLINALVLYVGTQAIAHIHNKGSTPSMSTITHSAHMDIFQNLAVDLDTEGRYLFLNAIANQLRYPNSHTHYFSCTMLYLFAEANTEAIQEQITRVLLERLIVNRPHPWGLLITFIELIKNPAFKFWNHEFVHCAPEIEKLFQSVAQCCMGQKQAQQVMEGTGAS
Chain of CCR4-NOT transcription complex subunit 3 (Homo sapiens) (O75175 whole entry, one chain of several): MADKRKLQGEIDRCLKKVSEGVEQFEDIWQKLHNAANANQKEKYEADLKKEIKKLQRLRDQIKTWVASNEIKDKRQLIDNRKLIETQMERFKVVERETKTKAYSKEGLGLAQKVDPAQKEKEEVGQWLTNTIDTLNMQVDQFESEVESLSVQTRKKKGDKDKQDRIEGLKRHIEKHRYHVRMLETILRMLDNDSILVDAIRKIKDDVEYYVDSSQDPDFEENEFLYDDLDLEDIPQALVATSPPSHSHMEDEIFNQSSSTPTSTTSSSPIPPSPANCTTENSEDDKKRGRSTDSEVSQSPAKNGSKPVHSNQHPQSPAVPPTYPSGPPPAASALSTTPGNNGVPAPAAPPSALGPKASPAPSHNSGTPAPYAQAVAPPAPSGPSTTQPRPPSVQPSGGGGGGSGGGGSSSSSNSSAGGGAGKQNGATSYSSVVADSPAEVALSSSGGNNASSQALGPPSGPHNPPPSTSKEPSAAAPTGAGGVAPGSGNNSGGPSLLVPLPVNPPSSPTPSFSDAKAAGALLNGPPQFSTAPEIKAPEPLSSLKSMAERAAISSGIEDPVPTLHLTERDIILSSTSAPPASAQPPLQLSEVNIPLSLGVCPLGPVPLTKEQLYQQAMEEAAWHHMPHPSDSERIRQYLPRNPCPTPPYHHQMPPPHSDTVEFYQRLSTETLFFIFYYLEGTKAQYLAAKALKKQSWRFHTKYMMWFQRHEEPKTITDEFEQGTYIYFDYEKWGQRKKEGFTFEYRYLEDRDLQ
Chain of MICOS complex subunit MIC60 (Homo sapiens) (Q16891 whole entry, one chain of several): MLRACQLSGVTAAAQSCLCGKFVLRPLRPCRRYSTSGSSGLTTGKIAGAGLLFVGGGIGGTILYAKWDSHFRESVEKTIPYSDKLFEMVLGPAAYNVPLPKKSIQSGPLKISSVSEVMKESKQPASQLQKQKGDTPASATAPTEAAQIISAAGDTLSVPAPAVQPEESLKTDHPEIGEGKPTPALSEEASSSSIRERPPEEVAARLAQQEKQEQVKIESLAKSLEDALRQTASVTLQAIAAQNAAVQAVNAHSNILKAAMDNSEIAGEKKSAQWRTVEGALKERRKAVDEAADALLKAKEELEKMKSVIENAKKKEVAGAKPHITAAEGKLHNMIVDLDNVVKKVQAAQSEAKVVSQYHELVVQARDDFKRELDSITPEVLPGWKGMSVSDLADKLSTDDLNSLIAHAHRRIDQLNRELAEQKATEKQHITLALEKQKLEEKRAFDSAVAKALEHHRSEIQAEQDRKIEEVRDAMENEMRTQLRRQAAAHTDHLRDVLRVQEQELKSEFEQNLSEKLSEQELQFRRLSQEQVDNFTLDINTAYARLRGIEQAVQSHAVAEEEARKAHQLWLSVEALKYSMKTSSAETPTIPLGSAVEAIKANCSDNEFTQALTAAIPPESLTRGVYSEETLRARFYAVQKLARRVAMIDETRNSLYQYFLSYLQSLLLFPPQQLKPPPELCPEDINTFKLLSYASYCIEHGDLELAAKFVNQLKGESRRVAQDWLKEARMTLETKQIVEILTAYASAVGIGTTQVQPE
Chain of Peflin (Homo sapiens) (Q9UBV8 whole entry): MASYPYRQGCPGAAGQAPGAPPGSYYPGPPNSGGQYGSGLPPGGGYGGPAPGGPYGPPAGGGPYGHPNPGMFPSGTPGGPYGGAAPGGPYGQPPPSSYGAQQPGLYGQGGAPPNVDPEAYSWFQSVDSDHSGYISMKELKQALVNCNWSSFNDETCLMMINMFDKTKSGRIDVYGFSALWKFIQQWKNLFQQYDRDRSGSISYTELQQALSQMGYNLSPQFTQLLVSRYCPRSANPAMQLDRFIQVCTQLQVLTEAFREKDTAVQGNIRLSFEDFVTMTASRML
Chain of Conserved oligomeric Golgi complex subunit 7 (Homo sapiens) (P83436 whole entry, one chain of several): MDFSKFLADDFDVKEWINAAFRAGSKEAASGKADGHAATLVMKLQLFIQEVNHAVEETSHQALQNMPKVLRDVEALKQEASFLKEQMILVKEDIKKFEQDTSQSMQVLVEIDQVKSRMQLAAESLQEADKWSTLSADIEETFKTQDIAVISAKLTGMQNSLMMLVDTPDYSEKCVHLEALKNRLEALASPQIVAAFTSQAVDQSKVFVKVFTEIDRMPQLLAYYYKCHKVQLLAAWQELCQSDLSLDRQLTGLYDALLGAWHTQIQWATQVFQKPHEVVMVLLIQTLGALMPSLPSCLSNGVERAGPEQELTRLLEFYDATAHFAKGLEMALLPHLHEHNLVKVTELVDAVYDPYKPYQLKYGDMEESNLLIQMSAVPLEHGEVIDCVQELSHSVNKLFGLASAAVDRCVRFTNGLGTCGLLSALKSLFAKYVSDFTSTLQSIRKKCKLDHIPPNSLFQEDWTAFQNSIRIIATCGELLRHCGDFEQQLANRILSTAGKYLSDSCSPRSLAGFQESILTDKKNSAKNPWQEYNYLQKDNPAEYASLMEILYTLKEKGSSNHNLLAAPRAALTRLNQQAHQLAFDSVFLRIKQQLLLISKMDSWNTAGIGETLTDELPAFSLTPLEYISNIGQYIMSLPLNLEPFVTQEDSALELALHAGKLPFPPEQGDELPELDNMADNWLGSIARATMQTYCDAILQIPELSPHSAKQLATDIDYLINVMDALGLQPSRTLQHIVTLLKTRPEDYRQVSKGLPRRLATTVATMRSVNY
Chain of Gem-associated protein 7 (Homo sapiens) (Q9H840 whole entry): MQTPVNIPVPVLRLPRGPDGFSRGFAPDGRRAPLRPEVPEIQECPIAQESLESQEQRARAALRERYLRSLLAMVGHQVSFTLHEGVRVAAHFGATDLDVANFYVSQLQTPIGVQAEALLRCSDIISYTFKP

For `O=C(CCCC[C@@H]1SC[C@@H]2NC(=O)N[C@@H]21)NCCOCCOCCNCCOc1ccc(C(C(=O)NCc2ccccc2)N(C(=O)CCc2ccc(O)cc2)C2CC2)cc1` (mixture of isomers), the Activity [1] was “Active”, the Activity [2] was “Active” and the Activity [3] was “Active”. The Activity [4] was “Active”, the Activity [5] was “Active” and the Activity (Peflin (Homo sapiens)) was “Active”. The Activity [6] was “Active”, the Activity [7] was “Active” and the Activity [8] was “Active”. The Activity [9] was “Active”, the “HSP72 upregulation inhibition (active/not active)” value (INA-6 [10]) was “inactive” and the Activity [11] was “Active”. The Activity [12] was “Active”, the Activity [13] was “Active” and the Activity [14] was “Active”. For the same molecule, the Activity [15] was “Active”, the Activity [16] was “Active” and the Activity [17] was “Active”. For the same molecule, the Activity [18] was “Active”, the Activity [19] was “Active” and the Activity [20] was “Active”. The Activity [21] was “Active”, the Activity [22] was “Active” and the “activity call (active/not active) for inhibition of HSP27 upregulation” value (INA-6 [23]) was “inactive”. The Activity [24] was “Active”, the Activity [25] was “Active” and the Activity [26] was “Active”. For the same molecule, the Activity [27] was “Active”.
`O=C(CCCC[C@@H]1SC[C@@H]2NC(=O)N[C@@H]21)NCCOCCOCCNCCOc1ccc(C(C(=O)NCc2ccccc2)N(C(=O)CCc2ccccc2)C2CC2)cc1` (mixture of isomers) was tested, and the Activity [1] was “Active”, the Activity [2] was “Active” and the Activity [3] was “Active”. The Activity [4] was “Active”, the Activity [5] was “Active” and the Activity (Peflin (Homo sapiens)) was “Active”. The Activity [6] was “Active”, the Activity [7] was “Active” and the Activity [8] was “Active”. The Activity [9] was “Active”, the “HSP72 upregulation inhibition (active/not active)” value (INA-6 [10]) was “inactive” and the Activity [11] was “Active”. For the same molecule, the Activity [12] was “Active”, the Activity [13] was “Active” and the Activity [14] was “Active”. The Activity [15] was “Active”, the Activity [16] was “Active” and the Activity [17] was “Active”. For the same molecule, the Activity [18] was “Active”, the Activity [19] was “Active” and the Activity [20] was “Active”. For the same molecule, the Activity [21] was “Active”, the Activity [22] was “Active” and the “activity call (active/not active) for inhibition of HSP27 upregulation” value (INA-6 [23]) was “inactive”. The Activity [24] was “Active”, the Activity [25] was “Active” and the Activity [26] was “Active”. The Activity [27] was “Active”.
